Nine molecules from ChEMBL document CHEMBL1177854, “Synthesis of bile acid derivatives and in vitro cytotoxic activity with pro-apoptotic process on multiple myeloma (KMS-11), glioblastoma multiforme (GBM), and colonic carcinoma (HCT-116) human cell lines” (Eur J Med Chem, 2010) can be followed below.

Series [1] relates to HCT-116. As to the kind of experiment: Cytotoxicity against human HCT116 cells after 24 hrs by neutral red uptake assay. Format: functional, cell-based. The settings on record: HCT-116, 24 h. A digest of the protocol: (§1)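 GBM-12 (brain tumour line), KMS-11 myeloma or HCT-116 colon carcinoma cells exposed to compound for 24 h; viability read by neutral red uptake. IC50 taken from dose-response curves; mean of three experiments ± standard error.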

The nature of series [2]: Lipophilicity, log P of the compound. The format is physicochemical. The settings on record: octanol/water. A digest of the protocol: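 Log P calculated in silico with the ALogP program; not measured experimentally.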
Series [3] relates to GBM. As to the kind of experiment: Cytotoxicity against human GBM cells after 24 hrs by neutral red uptake assay. The format is functional, cell-based. The method, boiled down: as §1
The nature of series [4]: Cytotoxicity against human KMS11 cells after 24 hrs by neutral red uptake assay. Format: functional, cell-based. The settings on record: KMS-11, 24 h. A digest of the protocol: as §1
Series [5] has as its system KMS-11. As to the kind of experiment: Induction of apoptosis in human KMS11 cells assessed as dead cells at 20 uM after 24 hrs using annexin V stain by FACSCalibur flow cytometry. Format: functional. The method, boiled down: (§2)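 Cells were exposed to compound for 24 h alongside untreated control cultures. They were then labelled with FITC-conjugated annexin V to mark early apoptosis. The percentage of apoptotic cells was read by flow cytometry.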

Series [6] has as its system HCT-116. Kind of series: Induction of apoptosis in human HCT116 cells assessed as dead cells at 20 uM after 24 hrs using annexin V stain by FACSCalibur flow cytometry. The format is functional. A digest of the protocol: as §2
Background: A flow cytometer gives signals particle by particle.

Series [7] relates to KMS-11. As to the kind of experiment: Induction of apoptosis in human KMS11 cells assessed as apoptotic nuclei at 40 uM after 24 hrs by microscopy relative to control. The format is functional.
Series [8] deals with GBM. As to the kind of experiment: Induction of apoptosis in human GBM cells assessed as dead cells at 20 uM after 24 hrs using annexin V stain by FACSCalibur flow cytometry. The format is functional.
Series [9] concerns KMS-11. Kind of series: Induction of apoptosis in human KMS11 cells assessed as apoptotic nuclei at 20 uM after 24 hrs by microscopy relative to control. Format: functional.
Series [10] deals with KMS-11. Kind of series: Induction of apoptosis in human KMS11 cells assessed as DNA fragmentation after 48 hrs. Format: functional, cell-based. A digest of the protocol:
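KMS-11 cultures treated for 48 h; culture supernatants run on agarose gel electrophoresis against a 100 bp DNA ladder to detect DNA fragmentation.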

Series [11] concerns KMS-11. As to the kind of experiment: Induction of apoptosis in human KMS11 cells assessed as apoptotic nuclei at 10 uM after 24 hrs by microscopy relative to control. Format: functional.

Structures are written as SMILES. Active and inactive are the calls of the source. The calls are words filed in the database; no cut-off is given here.

Take `C[C@H](CCC(=O)NN1CCN(C)CC1)[C@H]1CC[C@H]2[C@@H]3[C@H](O)C[C@@H]4C[C@H](O)CC[C@]4(C)[C@H]3CC[C@]12C`: the IC50 was greater than 50 µM in the series with HCT-116 [1], no less than 50 µM in the series with GBM [3] and no less than 50 µM in series [4]. Besides, in series [2] (read-out: logP), the logP stood at 3.26.

For `C[C@H](CCC(=O)N1CCN(C/C=C/c2ccccc2)CC1)[C@H]1CC[C@H]2[C@@H]3[C@H](O)C[C@@H]4C[C@H](O)CC[C@]4(C)[C@H]3C[C@H](O)[C@]12C`, the IC50 (in the series on HCT-116 [1]; in the series with GBM [3]; in series [4]) was greater than 50 µM each time. Also, the logP in [2] (read-out: logP) was 4.71.

Regarding `C[C@H](CCC(=O)N1CCN(C/C=C/c2ccccc2)CC1)[C@H]1CC[C@H]2[C@@H]3[C@@H](O)C[C@@H]4C[C@H](O)CC[C@]4(C)[C@H]3CC[C@]12C`, the 50% inhibitory concentration (IC50) came out at 31.4 µM in the series on HCT-116 [1], 24.7 µM in the series with GBM [3] and 28.1 µM in [4]. Also, the Activity in the series on KMS-11 [5] was found to be 96%; in the series on HCT-116 [6], 45%; in the series with KMS-11 [7], 35%; in the series with GBM [8], 78%; with KMS-11 [9] it was 59%; with KMS-11 [11] it was 84%. In addition, the lipophilicity (logP) in series [2] (read-out: logP) is 5.81. Further, the result in the series with KMS-11 [10] was Active.

As for `C[C@H](CCC(=O)O)[C@H]1CC[C@H]2[C@@H]3[C@H](O)C[C@@H]4C[C@H](O)CC[C@]4(C)[C@H]3CC[C@]12C` [CHENODIOL], the IC50 (with HCT-116 [1]; in the series on GBM [3]; in series [4]) was greater than 50 µM in each case. The molecule further showed a lipophilicity (logP) in series [2] of 4.014.

With `C[C@H](CCC(=O)NN1CCN(C)CC1)[C@H]1CC[C@H]2[C@@H]3[C@H](O)C[C@@H]4C[C@H](O)CC[C@]4(C)[C@H]3C[C@H](O)[C@]12C`, the IC50 (in the series on HCT-116 [1]; in the series with GBM [3]; in [4]) was greater than 50 µM throughout. The lipophilicity (logP) in series [2] (read-out: logP) stood at 2.16.

On to `C[C@H](CCC(=O)NN1CCN(C)CC1)[C@H]1CC[C@H]2[C@@H]3[C@@H](O)C[C@@H]4C[C@H](O)CC[C@]4(C)[C@H]3CC[C@]12C`, for which the IC50 (in the series with HCT-116 [1]; in the series on GBM [3]; in series [4]) was greater than 50 µM throughout. Moreover, in series [2] (read-out: logP), the logP was 3.26.

Consider `C[C@H](CCC(=O)O)[C@H]1CC[C@H]2[C@@H]3[C@H](O)C[C@@H]4C[C@H](O)CC[C@]4(C)[C@H]3C[C@H](O)[C@]12C` [CHOLIC ACID], for which the 50% inhibitory concentration (IC50) (with HCT-116 [1]; in the series with GBM [3]; in [4]) was greater than 50 µM in each case. Also, the logP in [2] is 2.912.

For `C[C@H](CCC(=O)O)[C@H]1CC[C@H]2[C@@H]3[C@@H](O)C[C@@H]4C[C@H](O)CC[C@]4(C)[C@H]3CC[C@]12C` [URSODIOL], the 50% inhibitory concentration (IC50) (in the series with HCT-116 [1]; in the series with GBM [3]; in [4]) was greater than 50 µM throughout. The lipophilicity (logP) in series [2] is 4.014.

`C[C@H](CCC(=O)N1CCN(C/C=C/c2ccccc2)CC1)[C@H]1CC[C@H]2[C@@H]3[C@H](O)C[C@@H]4C[C@H](O)CC[C@]4(C)[C@H]3CC[C@]12C`: the half-inhibitory concentration (IC50) in the series with HCT-116 [1] came to 18.5 µM; in the series on GBM [3], 16.5 µM; in series [4], 8.5 µM. Moreover, the logP in series [2] (read-out: logP) was determined as 5.81.

The IC50 is the concentration that gives 50% inhibition. Higher therefore signals weaker potency in that assay. By logP is commonly meant the decadic logarithm of the partition coefficient of the neutral form, usually between octanol and water.
